The source of these data is publication PMC6004563 (ACS Medicinal Chemistry Letters, 2018).

Data set [1] concerns the target T1, pre-let-7d−Lin28 interaction (Mus musculus, UniProt Q8K3Y3).
T1 sequence (Q8K3Y3 2-209): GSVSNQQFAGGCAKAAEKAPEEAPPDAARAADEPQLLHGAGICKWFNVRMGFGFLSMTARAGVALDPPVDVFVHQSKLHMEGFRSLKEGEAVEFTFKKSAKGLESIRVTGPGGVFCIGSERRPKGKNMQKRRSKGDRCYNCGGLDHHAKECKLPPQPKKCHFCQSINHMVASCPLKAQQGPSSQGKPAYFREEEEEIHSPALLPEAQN
Put plainly: electrophoretic mobility shift assay. The format is binding, murine. To be noted: pre-let-7d with Lin28, dose response.

Data set [2] concerns the target Dicer-mediated pre-let-7d maturation (Homo sapiens, UniProt Q9UPY3). The experiment in a line: Selectivity: Dicer-mediated pre-let-7d maturation. The format is biochemical. To be noted: compound at 100 µM.
Data set [3] has as its target eIF4E−4E-BP1 protein-protein interaction (Homo sapiens, UniProt P06730). Put plainly: Selectivity: cat-ELCCA of the eIF4E−4E-BP1 protein-protein interaction. The format is binding. The settings on record: compound at 100 µM.
A further data set has as its system biotinylated pre-let-7d. Put plainly: SPR binding to biotinylated pre-let-7d. To be noted: 100, 50, 25, 12.5 and 6.25 µM.
In data set [4] the target is T2, pre-let-7d–Lin28A interaction (Mus musculus, UniProt Q8K3Y3).
T2 sequence (Q8K3Y3 2-209): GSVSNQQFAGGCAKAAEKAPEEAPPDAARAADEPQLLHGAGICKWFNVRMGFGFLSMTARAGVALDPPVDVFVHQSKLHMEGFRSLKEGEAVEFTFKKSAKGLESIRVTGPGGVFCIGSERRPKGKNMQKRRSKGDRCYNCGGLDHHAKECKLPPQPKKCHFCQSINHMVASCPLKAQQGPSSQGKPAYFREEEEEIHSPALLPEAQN
The experiment in a line: cat-ELCCA of the pre-let-7d–Lin28A interaction. The format is binding, murine. The procedure, abridged:
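Murine Lin28A, expressed as an N-terminal HaloTag fusion and biotin-labelled, was immobilised in streptavidin-coated wells. Wells were then incubated with pre-let-7d bearing a 5′-trans-cyclooctene click handle. Bound RNA was detected by click reaction with methyltetrazine-labelled HRP, then HRP substrate, with chemiluminescence as read-out. Washing steps were included.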

Data set [5] concerns the target T3, HaloTag-mLin28A (biotinylated) (Mus musculus, UniProt Q8K3Y3 1-209).
T3 sequence: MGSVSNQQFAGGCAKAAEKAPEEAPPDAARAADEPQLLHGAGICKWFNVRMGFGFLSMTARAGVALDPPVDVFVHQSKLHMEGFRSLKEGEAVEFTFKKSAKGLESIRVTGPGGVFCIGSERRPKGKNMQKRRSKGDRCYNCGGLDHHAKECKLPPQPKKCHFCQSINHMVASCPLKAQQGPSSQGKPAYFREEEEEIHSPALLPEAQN
Put plainly: cat-ELCCA.

Dicer-mediated pre-let-7d maturation, sequence (Q9UPY3 whole entry): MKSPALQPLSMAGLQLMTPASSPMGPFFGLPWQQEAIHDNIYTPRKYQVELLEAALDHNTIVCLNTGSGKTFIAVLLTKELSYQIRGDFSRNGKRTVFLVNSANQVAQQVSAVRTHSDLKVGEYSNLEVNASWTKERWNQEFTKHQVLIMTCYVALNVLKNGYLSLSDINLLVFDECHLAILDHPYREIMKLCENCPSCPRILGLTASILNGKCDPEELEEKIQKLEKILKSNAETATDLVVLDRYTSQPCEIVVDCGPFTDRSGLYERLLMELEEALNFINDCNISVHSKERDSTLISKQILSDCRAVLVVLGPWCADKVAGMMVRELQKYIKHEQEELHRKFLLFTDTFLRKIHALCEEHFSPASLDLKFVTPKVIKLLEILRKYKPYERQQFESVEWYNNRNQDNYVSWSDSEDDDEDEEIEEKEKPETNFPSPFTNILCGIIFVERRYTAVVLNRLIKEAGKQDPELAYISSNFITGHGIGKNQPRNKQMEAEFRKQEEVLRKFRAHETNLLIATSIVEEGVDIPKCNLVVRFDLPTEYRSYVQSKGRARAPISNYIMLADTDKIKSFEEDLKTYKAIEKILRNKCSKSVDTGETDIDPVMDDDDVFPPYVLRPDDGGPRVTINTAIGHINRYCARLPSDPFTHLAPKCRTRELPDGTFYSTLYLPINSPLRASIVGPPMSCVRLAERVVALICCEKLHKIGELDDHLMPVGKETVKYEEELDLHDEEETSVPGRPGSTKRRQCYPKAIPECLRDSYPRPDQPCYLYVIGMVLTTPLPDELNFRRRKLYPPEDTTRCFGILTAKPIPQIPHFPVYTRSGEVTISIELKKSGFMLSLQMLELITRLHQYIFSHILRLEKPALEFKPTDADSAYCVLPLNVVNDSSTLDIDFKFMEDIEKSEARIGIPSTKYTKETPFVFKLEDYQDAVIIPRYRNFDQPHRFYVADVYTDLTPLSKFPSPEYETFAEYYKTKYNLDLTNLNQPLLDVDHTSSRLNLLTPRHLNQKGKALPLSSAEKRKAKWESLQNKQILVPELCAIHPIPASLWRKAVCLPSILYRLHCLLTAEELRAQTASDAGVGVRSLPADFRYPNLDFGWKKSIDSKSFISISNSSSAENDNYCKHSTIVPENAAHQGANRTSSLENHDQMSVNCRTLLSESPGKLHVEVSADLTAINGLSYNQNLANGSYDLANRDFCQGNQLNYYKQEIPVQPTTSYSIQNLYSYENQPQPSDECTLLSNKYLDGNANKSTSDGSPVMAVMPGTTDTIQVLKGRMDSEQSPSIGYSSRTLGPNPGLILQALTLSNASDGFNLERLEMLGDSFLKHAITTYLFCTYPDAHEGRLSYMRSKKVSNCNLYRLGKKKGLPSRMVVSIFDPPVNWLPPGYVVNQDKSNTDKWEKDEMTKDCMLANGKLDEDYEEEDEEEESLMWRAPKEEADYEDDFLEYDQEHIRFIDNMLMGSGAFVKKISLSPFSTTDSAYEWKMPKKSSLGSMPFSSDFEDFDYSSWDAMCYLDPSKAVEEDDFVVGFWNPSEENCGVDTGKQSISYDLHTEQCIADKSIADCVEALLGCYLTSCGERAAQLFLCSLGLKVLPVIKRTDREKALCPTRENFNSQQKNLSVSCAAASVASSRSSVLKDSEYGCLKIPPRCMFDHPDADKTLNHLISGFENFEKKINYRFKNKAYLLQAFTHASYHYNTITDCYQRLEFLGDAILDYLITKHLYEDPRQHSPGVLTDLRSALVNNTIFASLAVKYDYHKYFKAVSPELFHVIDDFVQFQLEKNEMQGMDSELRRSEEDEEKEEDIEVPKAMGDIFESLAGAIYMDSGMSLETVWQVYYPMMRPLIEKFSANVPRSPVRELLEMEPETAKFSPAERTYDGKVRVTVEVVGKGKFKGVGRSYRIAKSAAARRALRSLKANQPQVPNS
eIF4E−4E-BP1 protein-protein interaction, sequence (P06730 whole entry): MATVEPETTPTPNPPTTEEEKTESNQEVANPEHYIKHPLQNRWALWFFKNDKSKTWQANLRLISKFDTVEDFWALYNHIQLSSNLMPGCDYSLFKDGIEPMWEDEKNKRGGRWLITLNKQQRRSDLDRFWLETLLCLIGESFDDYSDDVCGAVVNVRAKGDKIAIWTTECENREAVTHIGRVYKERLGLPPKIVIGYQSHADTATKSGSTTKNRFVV

In the case of `Cc1ccc(S(=O)(=O)Nc2ccc(F)cc2NS(=O)(=O)c2ccc(C)cc2)cc1` [CCG-233094], the “activity in EMSA” value in data set [1] is “concentration-responsive activity”. In addition, in data set [2], the “inhibition of Dicer-mediated pre-let-7d maturation” value is “insignificant inhibition”. For the same molecule, in data set [3], the “inhibition of cat-ELCCA-based PPI assay” value is “insignificant inhibition”. Further, the “binding to pre-let-7d (SPR)” value with biotinylated pre-let-7d was “not pre-let-7d”. For the molecule `Cc1ccc(S(=O)(=O)Nc2ccc(C)cc2NS(=O)(=O)c2cccc(C(F)(F)F)c2)cc1` [CCG-234459], in data set [1], the “activity in EMSA” value is reported as “concentration-responsive activity”. The “inhibition of Dicer-mediated pre-let-7d maturation” value in data set [2] was “insignificant inhibition”. Moreover, the “inhibition of cat-ELCCA-based PPI assay” value in data set [3] is “insignificant inhibition”. Further, in the data set with biotinylated pre-let-7d, the “binding to pre-let-7d (SPR)” value is reported as “not pre-let-7d”.

Take `Nc1ccccc1NS(=O)(=O)c1ccccc1` [Compound 3]: in data set [4], the “activity (inhibition of pre-let-7d–Lin28A)” value was “inactive”. As for `O=S(=O)(Nc1cccc(NS(=O)(=O)c2ccccc2)c1)c1ccccc1` [Compound 4, N,N′-(1,3-phenylene)dibenzenesulfonamide], the “activity (inhibition of pre-let-7d–Lin28A)” value in data set [4] is “inactive”. With `O=S(=O)(c1ccccc1)N1CCN(S(=O)(=O)c2ccccc2)c2ccccc21` [Compound 5], the “activity (inhibition of pre-let-7d–Lin28A)” value in data set [4] is “inactive”. Take `O=C(Nc1ccccc1NC(=O)c1ccccc1)c1ccccc1` [Compound 6]: in data set [4], the “activity (inhibition of pre-let-7d–Lin28A)” value was “inactive”.

B1: 5'-TCO-pre-let-7d (structured_RNA)
RNA: AGAGGUAGUAGGUUGCAUAGUUUUAGGGCAGGGAUUUUGCCCACAAGGAGGUAACUAUACGACCUGCUGCCUUUCU
modifications: 5'-phosphate pentylamine (N5) linked to TCO-PEG4
Consider B1, for which the affinity in data set [5], expressed as Kd, was 106 nM. That is a sub-micromolar value.
